Measured values collected from several papers.
Effect on: cell growth or viability

SMILES	cell line	technique	time	IC50
OCc1ccc(-c2nn(Cc3ccccn3)c3cccnc23)o1	HuCCT-1	ATP luminescence		> 46 µM
Cc1ccc(S(=O)(=O)[O-])cc1.Nc1c([I+]c2ccccc2)c(=O)oc2ccccc12	HaCaT	MTT	48 h	35 µg/mL
O=C1CS/C(=N\c2ccccc2Cl)N1c1nnc(-c2ccc(C(F)(F)F)cc2/N=C2\SCC(=O)N2c2ccccc2Cl)s1	WI-38	MTT		49.2 µM
COc1cccc2c1C(=O)c1c(O)c3c(c(O)c1C2=O)C[C@@](O)(C(=O)CO)C[C@@H]3O[C@H]1C[C@H](N)[C@H](O)[C@H](C)O1	HaCaT	MTT	72 h	0.3 µM
CC(C)C(=O)Nc1ccc([N+](=O)[O-])c(C(F)(F)F)c1	HaCaT	MTS	48 h	> 100 µM
O=C1CS/C(=N\c2ccc(F)cc2O)N1c1nnc(-c2ccc(C(F)(F)F)cc2/N=C2\SCC(=O)N2c2ccc(F)cc2O)s1	WI-38	MTT		20.5 µM
O=c1[nH]cc(F)c(=O)[nH]1	HaCaT	SRB		0.05 µg/mL
Cc1nc(Nc2ncc(C(=O)Nc3c(C)cccc3Cl)s2)cc(N2CC[C@H](O)C2)n1	OCI-LY19	ATP luminescence	72 h	> 10 µM
CN1CCC(NC2CCc3[nH]c4c(C(N)=O)ccc(-c5ccccc5Cl)c4c3C2)CC1 (centres unmarked)	HuCCT-1		96 h	0.00122 µM
COc1cccc2c1C(=O)c1c(O)c3c(c(O)c1C2=O)C[C@@](O)(C(=O)CO)C[C@@H]3O[C@H]1C[C@H](N)[C@H](O)[C@H](C)O1	HPAF-II	ATP luminescence	72 h	0.7 µM
CCCCn1cnc2ccc(-c3ccc(NC(=O)NCC)nc3)cc2c1=O	HCC827	CCK-8	72 h	> 10 µM
O=C1CSC(=Nc2cc([N+](=O)[O-])ccc2[N+](=O)[O-])N1c1nnc(-c2ccc(C(F)(F)F)cc2N=C2SCC(=O)N2c2cc([N+](=O)[O-])ccc2[N+](=O)[O-])s1	WI-38	MTT		89.2 µM
CC(C)=CCc1ncc(/C=C2\NC(=O)[C@H](C(C)C)NC2=O)[nH]1	ASPC1	SRB		> 15 µM
OCc1ccc(-c2nn(Cc3ccncc3)c3ccccc23)o1	HuCCT-1	ATP luminescence		> 46 µM
O=P1(c2ccccc2)CCCCC1	HaCaT	MTT	72 h	> 100 µM
Cc1ccc(C(=O)Nc2ccc(-c3ccc4ncn(Cc5ccccc5)c(=O)c4c3)cn2)cc1	HCC827	CCK-8	72 h	> 10 µM
O=C1CS/C(=N\c2cc(C(F)(F)F)ccc2-c2nnc(N3C(=O)CS/C3=N\c3ccc(-c4ccccc4)cc3)s2)N1c1ccc(-c2ccccc2)cc1	WI-38	MTT		94.7 µM
COc1cnccc1Cn1nc(-c2ccc(CO)o2)c2ccccc21	HuCCT-1	ATP luminescence		> 46 µM

SMILES	cell line	technique	time	IC50
COc1ccc(N=Nc2c(N)nn3c(-c4ccc(C)cc4)cc(-c4ccc(OCc5ccccc5)cc4)nc23)cc1	WI-38	MTT	48 h	47 µM
CC(C)[C@@H]1NC(=O)/C(=C/c2cnc[nH]2)NC1=O	ASPC1	SRB		> 15 µM
CCCCn1cnc2ccc(-c3ccc(NC(=O)Nc4ccc(CC)cc4)nc3)cc2c1=O	HCC827	CCK-8	72 h	> 10 µM
COc1cccc(N=C2SCC(=O)N2c2nnc(-c3ccc(C(F)(F)F)cc3N=C3SCC(=O)N3c3cccc(OC)c3)s2)c1	WI-38	MTT		82.1 µM
O=C(Nc1ccc(-c2ccc3ncn(Cc4ccccc4)c(=O)c3c2)cn1)C1CCCC1	HCC827	CCK-8	72 h	> 10 µM
Cc1cccc([N+](=O)[O-])c1N=C1SCC(=O)N1c1nnc(-c2ccc(C(F)(F)F)cc2N=C2SCC(=O)N2c2c(C)cccc2[N+](=O)[O-])s1	WI-38	MTT		67.5 µM
CCCn1cnc2ccc(-c3ccc(NC(=O)CNC(C)C)nc3)cc2c1=O	HCC827	CCK-8	72 h	> 10 µM
OCc1ccc(-c2nn(Cc3cccnc3)c3ccccc23)o1	HuCCT-1	ATP luminescence		> 46 µM
COc1ccc(N=C2SCC(=O)N2c2nnc(-c3ccc(C(F)(F)F)cc3N=C3SCC(=O)N3c3ccc(OC)cc3)s2)cc1	WI-38	MTT		69.5 µM
CCCCn1cnc2ccc(-c3ccc(NC(=O)Nc4ccccc4)nc3)cc2c1=O	HCC827	CCK-8	72 h	0.98 µM
COc1cc(Cn2nc(-c3ccc(CO)o3)c3ccccc32)ccn1	HuCCT-1	ATP luminescence		> 46 µM
O=P1(C2CCCCC2)CCCCC1	HaCaT	MTT	72 h	> 100 µM
CCCCC(=O)Nc1ccc(-c2ccc3ncn(CCC)c(=O)c3c2)c(C)n1	HCC827	CCK-8	72 h	1.68 µM
NCc1ccc(-c2nn(Cc3ccccc3)c3ccccc23)o1	HuCCT-1	ATP luminescence		> 46 µM
CCCCn1cnc2ccc(-c3ccc(NC(=O)Nc4ccc(C)cc4)nc3)cc2c1=O	HCC827	CCK-8	72 h	9.15 µM
NCc1ccc(-c2nn(Cc3ccccn3)c3cccnc23)o1	HuCCT-1	ATP luminescence		> 46 µM
O=C1CS/C(=N\c2cc(C(F)(F)F)ccc2-c2nnc(N3C(=O)CS/C3=N\c3ccc(Cl)cc3)s2)N1c1ccc(Cl)cc1	WI-38	MTT		49.2 µM
